This is an account of results in ChEMBL document CHEMBL4665634, “Inhibiting Aβ toxicity in Alzheimer's disease by a pyridine amine derivative” (Eur J Med Chem, 2019).

In experiment [1] the test system is Caenorhabditis elegans. The experiment is described as follows: Upregulation of hsp-16.2 mRNA expression in Caenorhabditis elegans CL4176 at 50 uM by qRT-PCR analysis relative to control. Type of experiment: functional. Summed up:
(§1)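 CL4176 worms treated with compound at 25 °C for 48 h (50, 100 µM for amy-1). RNA extracted with Trizol, cDNA made, EvaGreen qRT-PCR run for 40 cycles (95 °C 5 s, 60 °C 5 s). Normalized to ama-1 by the 2^−ΔΔCt method. Three independent preparations, samples in triplicate.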
Background: Real-time PCR tracks product formation cycle by cycle.

Experiment [2] addresses T1, Amyloid-beta precursor protein (Homo sapiens, UniProt P05067). Briefly: Inhibition of amyloid beta (1 to 42)-induced paralysis in transgenic Caenorhabditis elegans CL4176 expressing human amyloid beta (1 to 42) assessed as paralyzed worms at 100 uM treated for 49 hrs at 25 degreeC by microscopic analysis (reference value: 87 %). Also noted: scale not given: the % may be the effect or the level left.

Experiment [3] can be described thus: Inhibition of Zn2+ induced amyloid beta (1 to 40) aggregation assessed as appearance of granule like species at 0.1 to 100 uM incubated for 24 hrs uranyl acetate staining-based by TEM analysis. The conditions noted are these: dose microM 0.1-100, time 24.0 hrs.
The subject of experiment [4] is Mus musculus. The experiment is described as follows: Cognitive enhancing effect in APP/PS1 double mutant-transgenic C57BL/6 mouse model assessed as time spent on target quadrant at 1 mg/kg, iv measured on day 6 by Morris water maze test (reference value: 11.77 +/- 5.28 sec). Format: functional. The settings on record: time 6 day.
Experiment [5] can be described thus: Inhibition of Cu2+ induced amyloid beta (1 to 40) aggregation assessed as appearance of granule like species at 0.1 to 100 uM incubated for 24 hrs uranyl acetate staining-based by TEM analysis. The settings on record: dose microM 0.1-100, time 24.0 hrs.
Experiment [6] has as its target T1, Amyloid-beta precursor protein. The experiment is described as follows: Inhibition of amyloid beta (1 to 42)-induced paralysis in transgenic Caenorhabditis elegans GMC101 L3 expressing human amyloid beta (1 to 42) assessed as reduction in fluorescence intensity at 50 uM incubated for 2 days by fluorescence based confocal microscopic analysis relative to control. The settings on record: time 2.0 day. Summed up: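 GMC101 L3 worms kept on compound plates (50, 100 µM) at 25 °C for 2 days, mounted on 2% agarose pads. GFP imaged by confocal microscopy at ex 488/em 500–530 nm and intensity quantified. Two experiments, 15 worms per group.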

The test system of experiment [7] is Caenorhabditis elegans. The experiment is described as follows: Reduction in less than 55 kDa amyloid beta species expression in Caenorhabditis elegans CL4176 at 50 uM after 48 hrs by Western blot analysis. Type of experiment: functional. Summed up:
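CL4176 raised on plates with compound (50 µM) at 15 °C to L3, then kept at 25 °C for 2 days. Worms sonicated in 0.1 M phosphate buffer, 16 µg protein run on 12% SDS-PAGE and blotted to PVDF. Probed with 6E10 (1:1000) and HRP anti-mouse secondary, with β-actin as the loading control.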
For orientation: A western blot detects proteins with antibodies after separation by electrophoresis.

The nature of experiment [8]: Inhibition of Cu2+ induced amyloid beta (1 to 40) aggregation assessed as reduction in fluorescence intensity at 20 uM preincubated for 5 mins in presence of CuCl2 followed by compound addition addition and incubated for 24 hrs by Thioflavin T based fluorometric assay. In a few lines: (§2)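 Aβ40 (20 µM) preincubated with CuCl2 or ZnCl2 (20 µM) for 5 min at room temperature. Compound (20 µM) added, incubated 37 °C for 24 h. ThT (5 µM) added, fluorescence read at ex 450/em 485 nm. Mean ± S.D. of at least three independent experiments.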

Experiment [9] relates to Mus musculus. The experiment is described as follows: Cognitive enhancing effect in APP/PS1 double mutant-transgenic C57BL/6 mouse model assessed as increase in number of hidden escape platform crossings at 1 mg/kg, iv. Format: functional, organism-based.
Experiment [10] deals with Caenorhabditis elegans. The experiment is described as follows: Antioxidant activity in Caenorhabditis elegans CL4176 assessed as effect on ROS production at 100 uM and 15 to 25 degreeC after 48 hrs by H2DCF-DA probe based fluorescence assay ( Rvb = 33.68 %). Format: functional.
Experiment [11] has as its system Caenorhabditis elegans. The experiment is described as follows: Upregulation of hsf-1 mRNA expression in Caenorhabditis elegans CL4176 at 50 uM by qRT-PCR analysis relative to control. Type of experiment: functional. Summed up: as §1
Experiment [12] deals with Caenorhabditis elegans. Briefly: Inhibition of AChE in Caenorhabditis elegans CL4176 assessed as enzyme activity at 25 uM after 48 hrs by DTNB reagent based colorimetric analysis (reference value: 272.49 +/- 14.6 units/L). In a few lines: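 Transgenic CL4176 worms kept on NGM plates with compound (0, 25, 50, 100 µM) at 25 °C for 48 h. Lysates made by sonication in 0.1 M phosphate buffer pH 7.4 and centrifuged at 13000 rpm for 5 min. AChE activity in the supernatant was measured with a kit, read as absorbance at 412 nm, given in Units/L normalized to protein concentration, mean ± S.D.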

Experiment [13] addresses T1, Amyloid-beta precursor protein. Briefly: Inhibition of amyloid beta (1 to 42)-induced paralysis in transgenic Caenorhabditis elegans GMC101 expressing human amyloid beta (1 to 42) assessed as paralyzed worms at 200 uM measured after 92 hrs by microscopic analysis relative to control. Details: scale not given: the % may be the effect or the level left.
Experiment [14] has the same target. Briefly: Inhibition of amyloid beta (1 to 42)-induced paralysis in transgenic Caenorhabditis elegans GMC101 expressing human amyloid beta (1 to 42) assessed as paralyzed worms at 100 uM measured after 92 hrs by microscopic analysis relative to control. Also noted: scale not given: the % may be the effect or the level left.
Experiment [15] in a line: Inhibition of Zn2+ induced amyloid beta (1 to 40) aggregation assessed as reduction in fluorescence intensity at 20 uM preincubated for 5 mins in presence of ZnCl2 followed by compound addition addition and incubated for 24 hrs by Thioflavin T based fluorometric assay. Summed up: as §2
The target of experiment [16] is T1, Amyloid-beta precursor protein. The experiment is described as follows: Inhibition of self-induced amyloid beta (1 to 42) (unknown origin) aggregation assessed as decrease in negative band ellipticity and shift around 230 nm resulting in inhibition of beta-sheets formation at 80 uM incubated for 24 hrs by circular dichroism spectroscopy. In a few lines:
(§3)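 CD spectra taken on Aβ42 (40 µM). Metal ion (ZnCl2 or CuCl2, 40 µM) was preincubated 5 min at room temperature where present, then compound (80 µM) was added and incubated at 37 °C for 24 h. Spectra recorded 190–270 nm in a 1.0 cm quartz cell, bandwidth 0.1 nm, response time 10 s.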
On the technique in general: Circular dichroism is the unequal absorption of left and right circularly polarised light.

The test system of experiment [17] is Caenorhabditis elegans. The experiment is described as follows: Effect on sod-3 mRNA expression in Caenorhabditis elegans CL4176 at 50 uM by qRT-PCR analysis. Type of experiment: functional. Summed up: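 CL4176 qRT-PCR of skn-1 or sod-3. RNA extracted with Trizol, EvaGreen qRT-PCR run for 40 cycles (95 °C 5 s, 60 °C 5 s). Normalized to ama-1 by the 2^−ΔΔCt method. Three independent RNA/cDNA preparations, run in triplicate.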

For experiment [18], the target named is T1, Amyloid-beta precursor protein. The experiment is described as follows: Inhibition of self-induced amyloid beta (1 to 42) (unknown origin) aggregation assessed as decrease in negative band ellipticity and shift around 230 nm resulting in modulation of amyloid beta (1 to 42) conformation at 80 uM incubated for 24 hrs by circular dichroism spectroscopy. Summed up:
as §3

Experiment [19] has as its system Caenorhabditis elegans. The experiment is described as follows: Effect on ace-1 mRNA expression in Caenorhabditis elegans CL4176. Format: functional.

The source made the active and inactive calls. The rule behind the calls is not given here.

T1 sequence (P05067 whole entry): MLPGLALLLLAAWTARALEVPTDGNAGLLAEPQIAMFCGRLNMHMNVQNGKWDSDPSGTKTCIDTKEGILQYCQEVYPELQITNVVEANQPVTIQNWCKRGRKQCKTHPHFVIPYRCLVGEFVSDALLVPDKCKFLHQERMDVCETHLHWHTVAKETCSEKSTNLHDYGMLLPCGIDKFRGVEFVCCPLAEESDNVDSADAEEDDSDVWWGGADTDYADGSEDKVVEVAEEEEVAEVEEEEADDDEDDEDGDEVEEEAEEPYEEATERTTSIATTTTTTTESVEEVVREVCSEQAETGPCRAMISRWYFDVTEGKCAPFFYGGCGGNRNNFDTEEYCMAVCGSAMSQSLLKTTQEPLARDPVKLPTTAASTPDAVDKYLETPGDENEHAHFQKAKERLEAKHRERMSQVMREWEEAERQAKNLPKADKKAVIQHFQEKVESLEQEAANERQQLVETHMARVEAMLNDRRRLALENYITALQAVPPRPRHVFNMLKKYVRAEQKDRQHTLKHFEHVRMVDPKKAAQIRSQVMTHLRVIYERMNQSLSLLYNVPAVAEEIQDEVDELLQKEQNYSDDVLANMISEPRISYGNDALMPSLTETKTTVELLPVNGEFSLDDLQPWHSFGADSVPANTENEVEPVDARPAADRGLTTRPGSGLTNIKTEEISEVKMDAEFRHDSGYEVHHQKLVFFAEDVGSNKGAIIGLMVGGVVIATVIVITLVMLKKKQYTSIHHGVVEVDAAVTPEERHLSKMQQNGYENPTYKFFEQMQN

`Oc1cc(CN(Cc2ccccn2)Cc2ccccn2)cc(C[P+](c2ccccc2)(c2ccccc2)c2ccccc2)c1.[Br-]`: the fold change (FC) in the experiment on Caenorhabditis elegans [1] came out at 2.15; with Caenorhabditis elegans [11], 1.55. In addition, the Activity in [2] was determined as 66%; in the experiment on Caenorhabditis elegans [10], 21.72%; in the experiment with Caenorhabditis elegans [12] it was 248 U/L; in experiment [13] it was 35%; in experiment [14], 66%. Further, the inhibition result in [3], in [5], in experiment [8], in experiment [15], in experiment [16] and in [18] was “Active” each time. Besides, the Time in the experiment with Mus musculus [4] stood at 17.2 s. Besides, the inhibition in experiment [6] came out at 43%. Further, the outcome with Caenorhabditis elegans [7] and in the experiment with Mus musculus [9] was Active. In addition, the outcome in the experiment on Caenorhabditis elegans [17] and in the experiment on Caenorhabditis elegans [19] was inactive.

As usually defined, the inhibition is the change of the read-out against control, counted positive when it falls.
